Experimental data collected from several papers.
Each line is one published result; the experiments were not run side by side.
Target: Mitogen-activated protein kinase kinase kinase 3 (MAP3K3, Homo sapiens, UniProt Q99759)
Sequence (Q99759 1-626, as in one of the studies): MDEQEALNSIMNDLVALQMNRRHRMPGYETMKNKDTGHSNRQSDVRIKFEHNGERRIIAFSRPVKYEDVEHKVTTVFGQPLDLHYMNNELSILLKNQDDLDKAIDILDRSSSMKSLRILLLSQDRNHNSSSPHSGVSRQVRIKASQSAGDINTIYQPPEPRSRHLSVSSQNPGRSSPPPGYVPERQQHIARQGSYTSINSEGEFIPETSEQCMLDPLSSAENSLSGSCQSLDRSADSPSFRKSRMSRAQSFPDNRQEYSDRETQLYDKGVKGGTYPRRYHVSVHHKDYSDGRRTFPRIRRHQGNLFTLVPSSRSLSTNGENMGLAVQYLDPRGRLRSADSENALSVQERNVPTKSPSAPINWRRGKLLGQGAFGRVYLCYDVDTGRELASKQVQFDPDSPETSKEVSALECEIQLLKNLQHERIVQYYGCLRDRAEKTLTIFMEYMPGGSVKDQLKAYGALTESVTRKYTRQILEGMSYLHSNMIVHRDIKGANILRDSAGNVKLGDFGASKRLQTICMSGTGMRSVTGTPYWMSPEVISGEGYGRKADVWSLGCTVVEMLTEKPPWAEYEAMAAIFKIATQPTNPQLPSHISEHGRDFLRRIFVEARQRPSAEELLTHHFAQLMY

O=c1[nH]c2ccccc2n1C1CCN(Cc2ccc(-c3[nH]c4cc5ncnc5cc4nc3-c3ccccc3)cc2)CC1 has a remaining signal of 101% (cell-free assay; 0.5 µM).
With Cc1nn(C)cc1-c1nc2c(N3CCN(Cc4ccc(Cl)cc4)CC3)c(Cl)cnc2[nH]1 the remaining binding was 91% (binding, competition with immobilised ligand; 1 µM).
With Cn1cncc1[C@@](O)(COc1ccc(C#N)cc1-c1ccc(OC(F)(F)F)cc1)c1ccc(C#N)cc1 the remaining binding was 81% (cell-free assay, competition with immobilised ligand; 1 µM).
For Nc1ncc(-c2nc(N3CCOCC3)nc(N3CCOCC3)n2)c(C(F)F)n1, the remaining binding was 72% (binding, competition with immobilised ligand; 10 µM).
With Cn1cc(-c2cc(F)cc(N3CCn4c(cc5c4CCCC5)C3=O)c2CO)cc(Nc2ccc(N3CCN(C4COC4)CC3)cn2)c1=O the inhibition was 1% (enzyme activity, inhibitor; 0.1 µM).
The remaining binding of COc1ncccc1-c1cnn2ccc(N3CCN(C(=O)OC(C)C)CC3)nc12 is reported as 100% (binding, competition with immobilised ligand; 1 µM).
CC(C)(C)c1cc(C=C(C#N)C#N)cc(Br)c1O gave a remaining activity of 118% (enzyme activity, inhibitor; 0.5 µM).
For Cn1cc(-c2cccc(N3CCc4c(sc5c4CC(C)(C)C5)C3=O)c2CO)cc(Nc2ccncn2)c1=O, the inhibition was 3% (enzyme activity, inhibitor; 1 µM).
The inhibition of COCc1c(-c2cc3cc(C)cc(OC)c3s2)c2c(N)ncnn2c1CN1CCNC(=O)C1 is reported as 95.3% (cell-free assay, competition with immobilised ligand; 1 µM).
